Source: paper PMC3149845 (The Journal of neuroscience : the official journal of the …, 2011)
“Also recorded” adds a separate entry of the source. Peptide text beside a SMILES is read from it.

Columns and labels:
[1] = target: sm(1–567)hTas1R2 + hTas1R3 (Saimiri sciureus, UniProt A3QP08, A682V/A736V/D779S/E587Q/F759L/F793L/I713V/L619P/L692M/M590I/M711T/N698S/S673P/S691G/T687I/T705P/V634L/V653A/V677M/V777A); assay: Ca2+ mobilization, chimera receptor; format: cell-based, human/squirrel monkey; conditions: aspartame 10mM, neotame 1mM, sucralose 2 mM; compared with hTas1R2/hTas1R3
[2] = target: T1, h(1–572)smTas1R2 + hTas1R3 (Homo sapiens, UniProt Q8TE23, A658V/A782V/G696S/I595M/I692T/L639V/L764F/L798F/M682V/M697L/P624L/P678S/P710T/Q592E/S703N/S784D/T716M/V687A/V718I/V741A); assay: Ca2+ mobilization, chimera receptor; format: cell-based, human/squirrel monkey; conditions: aspartame 10mM, neotame 1mM, sucralose 2 mM; compared with hTas1R2/hTas1R3
T1 sequence (Q8TE23 20-839 Q592E/I595M/P624L/L639V/A658V/P678S/M682V/V687A/I692T/G696S/M697L/S703N/P710T/T716M/V718I/V741A/L764F/A782V/S784D/L798F): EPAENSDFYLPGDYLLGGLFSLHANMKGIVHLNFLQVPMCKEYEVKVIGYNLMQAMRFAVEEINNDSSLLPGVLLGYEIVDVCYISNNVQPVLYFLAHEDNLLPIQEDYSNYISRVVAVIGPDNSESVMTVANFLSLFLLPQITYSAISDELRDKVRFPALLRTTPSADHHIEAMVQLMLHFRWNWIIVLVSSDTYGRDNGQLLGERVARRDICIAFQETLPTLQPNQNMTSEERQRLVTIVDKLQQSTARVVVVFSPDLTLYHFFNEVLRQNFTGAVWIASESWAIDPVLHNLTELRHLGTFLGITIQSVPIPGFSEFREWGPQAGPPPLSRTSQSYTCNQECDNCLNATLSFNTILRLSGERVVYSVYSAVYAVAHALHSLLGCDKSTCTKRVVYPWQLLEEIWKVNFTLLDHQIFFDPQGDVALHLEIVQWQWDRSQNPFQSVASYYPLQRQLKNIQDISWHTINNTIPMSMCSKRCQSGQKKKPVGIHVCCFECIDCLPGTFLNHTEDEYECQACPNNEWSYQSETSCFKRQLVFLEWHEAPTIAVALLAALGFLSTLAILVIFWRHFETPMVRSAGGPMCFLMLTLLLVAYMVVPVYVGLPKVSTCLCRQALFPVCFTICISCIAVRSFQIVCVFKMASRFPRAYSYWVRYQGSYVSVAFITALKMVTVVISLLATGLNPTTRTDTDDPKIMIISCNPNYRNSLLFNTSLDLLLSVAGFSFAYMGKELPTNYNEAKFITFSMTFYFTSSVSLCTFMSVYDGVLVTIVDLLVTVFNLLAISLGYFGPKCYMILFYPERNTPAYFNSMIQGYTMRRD
T1 sequence (Q7RTX0 21-852 partner): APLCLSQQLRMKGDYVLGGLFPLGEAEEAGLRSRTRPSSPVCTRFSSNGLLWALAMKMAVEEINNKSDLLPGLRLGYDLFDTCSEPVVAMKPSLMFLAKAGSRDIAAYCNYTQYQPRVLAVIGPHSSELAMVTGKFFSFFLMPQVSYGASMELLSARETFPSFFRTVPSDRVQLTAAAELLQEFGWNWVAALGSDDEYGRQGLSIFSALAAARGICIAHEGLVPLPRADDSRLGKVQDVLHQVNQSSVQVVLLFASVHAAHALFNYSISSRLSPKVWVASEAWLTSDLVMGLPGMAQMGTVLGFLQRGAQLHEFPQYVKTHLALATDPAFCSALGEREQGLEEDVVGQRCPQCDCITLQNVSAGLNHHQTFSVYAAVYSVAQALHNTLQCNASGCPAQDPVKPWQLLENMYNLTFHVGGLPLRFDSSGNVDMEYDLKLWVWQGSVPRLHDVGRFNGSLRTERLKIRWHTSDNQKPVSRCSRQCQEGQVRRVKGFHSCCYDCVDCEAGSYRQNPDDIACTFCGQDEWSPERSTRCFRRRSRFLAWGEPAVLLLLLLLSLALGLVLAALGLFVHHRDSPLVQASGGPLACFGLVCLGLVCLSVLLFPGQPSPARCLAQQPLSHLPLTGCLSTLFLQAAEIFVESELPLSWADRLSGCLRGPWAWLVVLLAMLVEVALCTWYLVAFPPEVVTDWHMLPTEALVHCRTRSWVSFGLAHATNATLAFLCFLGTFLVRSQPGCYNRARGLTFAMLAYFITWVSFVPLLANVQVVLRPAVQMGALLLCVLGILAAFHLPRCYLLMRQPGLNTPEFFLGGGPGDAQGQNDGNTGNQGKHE
Method in brief: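 HEK293E cells grown at 37°C in Opti-MEM with 5% FBS and seeded at 50,000/well. Cells co-lipofected with Tas1R plasmids and Gα16-gust44 (0.06 μg each per well); medium changed at 20 h, assayed 24 h later. Cells loaded 1 h with Fluo-4 AM in HEPES-buffered HBSS. Tastant added at 30 s; fluorescence (ex 488/em 525 nm) read every 2 s for 150 s more. ΔF/F normalised to human receptor maximal sucralose response; mean ± SEM, three independent experiments.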

SMILES	calcium response to sweetener [1]	calcium response to sweetener [2]
COC(=O)[C@H](Cc1ccccc1)NC(=O)[C@@H](N)CC(=O)O [aspartame, L-α-aspartly-L-phenylalanine methyl ester] (H-Asp-Phe-OMe)	no responses	significantly reduced responses; also recorded: significant reduction of the response
COC(=O)[C@H](Cc1ccccc1)NC(=O)[C@H](CC(=O)O)NCCC(C)(C)C [neotame]	no responses	significantly reduced responses; also recorded: significant reduction of the response
OC[C@H]1O[C@H](O[C@]2(CCl)O[C@H](CCl)[C@@H](O)[C@@H]2O)[C@H](O)[C@@H](O)[C@H]1Cl [sucralose]	significant increase of the response	significant reduction of the response
